{"data": "Published values from different studies", "CDK4": "Cyclin-dependent kinase 4 (CDK4, Homo sapiens, UniProt P11802)"}
{"SMILES": "COCCCOc1cc(C[C@@H](C[C@H](N)[C@@H](O)C[C@H](C(=O)NCC(C)(C)C(N)=O)C(C)C)C(C)C)ccc1OC", "target": "Renin (REN, Homo sapiens, UniProt P00797)", "test": "enzyme activity, inhibitor", "conditions": "10 nM", "measurement": "inhibition", "value": "70%"}
{"SMILES": "Cc1nn(C)cc1-c1nc2c(N3CCN(Cc4ccc(Cl)cc4)CC3)c(Cl)cnc2[nH]1", "target": "Serine/threonine-protein kinase MRCK beta (CDC42BPB, Homo sapiens, UniProt Q9Y5S2)", "test": "binding, competition with immobilised ligand", "conditions": "1 µM", "measurement": "remaining binding", "value": "55%"}
{"SMILES": "COc1ncccc1-c1cnn2ccc(N3CCN(C(=O)OC(C)C)CC3)nc12", "target": "Myosin-IIIb (MYO3B, Homo sapiens, UniProt Q8WXR4)", "test": "binding, competition with immobilised ligand", "conditions": "1 µM", "measurement": "remaining binding", "value": "100%"}
{"SMILES": "CCOC(=O)[C@H]1Cc2c(cc([N+](=O)[O-])cc2[N+](=O)[O-])[C@@H](O)[C@@]12C(=O)Nc1cccc(Br)c12", "target": "CDK4", "test": "cell-free assay, inhibitor, TR-FRET", "conditions": "1 µM", "measurement": "inhibition", "value": "45.6%"}
{"SMILES": "Clc1cccc(-c2c[nH]c3nccc(N4CCOCC4)c23)c1", "target": "Serine/threonine-protein kinase 3 (STK3, Homo sapiens, UniProt Q13188)", "test": "thermal stability, DSF", "measurement": "ΔTm", "value": "> 7.4 °C"}
{"SMILES": "CCOC(=O)[C@H]1Cc2c(cc([N+](=O)[O-])cc2[N+](=O)[O-])[C@H](O)[C@]12C(=O)Nc1ccc(F)cc12", "target": "CDK4", "test": "cell-free assay, inhibitor, TR-FRET", "conditions": "1 µM", "measurement": "inhibition", "value": "32.6%"}
{"SMILES": "Nc1ncc(-c2nc(N3CCOCC3)nc(N3CCOCC3)n2)c(C(F)F)n1", "target": "Fibroblast growth factor receptor 3 (FGFR3, Homo sapiens, UniProt P22607, G697C)", "test": "cell-free assay, competition with immobilised ligand", "conditions": "10 µM", "measurement": "remaining binding", "value": "83%"}
{"SMILES": "C#Cc1n[nH]c2c(-c3cn([C@@H](C)c4ccccn4)c(=O)[nH]c3=O)cc(F)cc12", "target": "Tyrosine-protein kinase Fes/Fps (FES, Homo sapiens, UniProt P07332)", "test": "enzyme activity, inhibitor", "conditions": "0.1 µM", "measurement": "inhibition", "value": "10%"}
{"SMILES": "COC(=O)[C@H](CCCNC(=N)N)NC(=O)c1ccccc1", "target": "Protein-arginine deiminase type-3 (PADI3, Homo sapiens, UniProt Q9ULW8)", "test": "enzyme activity, substrate", "measurement": "Km", "value": "10.8 mM"}
{"SMILES": "CCOC(=O)[C@H]1Cc2c(cc([N+](=O)[O-])cc2[N+](=O)[O-])[C@@H](O)[C@@]12C(=O)Nc1ccc([N+](=O)[O-])cc12", "target": "CDK4", "test": "cell-free assay, inhibitor, TR-FRET", "conditions": "1 µM", "measurement": "inhibition", "value": "42.8%"}
